Results gathered from unrelated publications.
Protocols differ between the studies behind these lines.
Cell line: HepG2
Read-out: cell growth or viability

| SMILES | method | concentration | time | endpoint | value |
| --- | --- | --- | --- | --- | --- |
| CCOC(=O)c1ccc(-n2c(C)cc(C)c(C#N)c2=O)cc1 | MTT | 100 µM | 24 h | viability | 36.4% |
| Cc1ccc2nc(-c3ccc([N+](=O)[O-])cc3)n(Cc3ccccc3Cl)c2c1 | MTT | – | – | IC50 | 34.3 µM |
| CCn1cc(-c2nnc(-c3cccnc3)o2)c(=O)c2cc(F)c(N3CCC(C)CC3)cc21 | ATP luminescence | – | 48 h | EC50 | > 40 µM |
| COc1ccc(-c2cc(-c3ccc4oc(=O)cc(C)c4c3O)nc(N)n2)cc1 | MTT | 128 µg/mL | 72 h | inhibition | 40% |
| Cc1ccc(/C=N/NC(=O)c2ccc(Nc3cc(C)nc4c(O)cccc34)cc2)cc1 | MTT | 20 µM | – | inhibition | 41.3% |
| CCOC(=O)c1ccc(-n2c(C)cc(/C=C/c3ccc(OC)cc3)c(C#N)c2=O)cc1 | MTT | 100 µM | 24 h | viability | 47.4% |
| CSc1ccc(-c2nc3ccc(C)cc3n2Cc2ccccc2)cc1 | MTT | – | – | IC50 | 17.7 µM |
| CCCC1CCN(c2cc3c(cc2F)c(=O)c(-c2nc(C)no2)cn3CC)CC1 | ATP luminescence | – | 48 h | EC50 | > 40 µM |
| COc1cc2ncnc(Nc3ccc(F)c(Cl)c3)c2cc1NC(=O)N/N=C/CN(C)C | MTT | – | 72 h | IC50 | 2.08 µM |
| Cc1ccc(-c2cc(-c3ccc4oc(=O)cc(C)c4c3O)nc(N)n2)cc1 | MTT | 32 µg/mL | 72 h | inhibition | 0% |
| COc1ccc(NCC(=O)Nc2c(C#N)sc(Nc3ccccc3)c2C(=O)Nc2ccc(OC)cc2)cc1 | SRB | 1 µM | 48 h | viability | 71.6% |
| CSc1ccc(-c2nc3ccccc3[nH]2)cc1 | MTT | – | 48 h | IC50 | 40.1 µM |
| O=C(CN1C(=O)/C(=C/C2CC2)SC1=S)Nc1ccccc1 | MTT | 10 µM | – | inhibition | 11% |
| CCn1cc(-c2nc(C)no2)c(=O)c2cc(F)c(N3CCC(CN4CCOCC4)CC3)cc21 | ATP luminescence | – | 48 h | EC50 | > 40 µM |
| COc1ccc(NC(=O)c2c(Nc3ccccc3)sc(C(=O)NN=Cc3ccc(Br)cc3)c2NC(C)=O)cc1 | SRB | 1 µM | 48 h | viability | 85.2% |
| COc1ccc(-c2nc3ccc(C)cc3[nH]2)cc1OC | MTT | – | 48 h | IC50 | 43.6 µM |
| Cc1cc(=O)oc2ccc(-c3cc(-c4cccc(Cl)c4)nc(N)n3)c(O)c12 | MTT | 32 µg/mL | 72 h | inhibition | 19% |
| Cc1cc(Nc2ccc(C(=O)N/N=C/c3cccs3)cc2)c2cccc(O)c2n1 | MTT | 20 µM | – | inhibition | 49% |
| CCn1cc(-c2nc(C)no2)c(=O)c2cc(F)c(N3CCC(Cc4ccccc4)CC3)cc21 | ATP luminescence | – | 48 h | EC50 | > 40 µM |
| COc1cc2c(c(OC)c1OC)-c1ccc(OC)c(=O)cc1[C@@H](NC(C)=O)CC2 | MTT | 10 µM | – | inhibition | 56.4% |
| Cc1cc(Nc2ccc(C(=O)N/N=C/c3nc4ccccc4[nH]3)cc2)c2cccc(O)c2n1 | MTT | 20 µM | – | inhibition | 46.4% |
| Clc1ccc(-c2nc3ccccc3n2Cc2ccccc2)cc1Cl | MTT | – | – | IC50 | 49.9 µM |
| CCOC(=O)c1ccc(-n2c(C)cc(/C=C/c3ccc(OCC)cc3)c(C#N)c2=O)cc1 | MTT | 100 µM | 24 h | viability | 40.7% |
| COc1cccc(NC(=O)CN2C(=O)/C(=C/c3ccc(F)cc3)SC2=S)c1 | MTT | 10 µM | – | inhibition | 10.2% |
| CC(=O)Nc1cccc(-n2c(=O)n(C3CC3)c(=O)c3c(Nc4ccc(I)cc4F)n(C)c(=O)c(C)c32)c1 | resazurin | 780 pM | 72 h | viability | 99.5% |

| SMILES | method | concentration | time | endpoint | value |
| --- | --- | --- | --- | --- | --- |
| Cc1cc(=O)oc2ccc(-c3cc(-c4ccc(Cl)cc4)nc(N)n3)c(O)c12 | MTT | 32 µg/mL | 72 h | inhibition | 65% |
| CCn1cc(-c2nc(C)no2)c(=O)c2cc(F)c(N3CCC(C(C)C)CC3)cc21 | ATP luminescence | – | 48 h | EC50 | > 40 µM |
| CCOC(=O)c1ccc(N2C(N)=C(C#N)C3(C(=O)Nc4ccccc43)C(C#N)=C2O)cc1 (stereo not shown) | MTT | 50 µM | 24 h | viability | 17.9% |
| O=C(CN1C(=O)/C(=C/c2ccccc2O)SC1=S)Nc1ccccc1 | MTT | 10 µM | – | inhibition | 26.4% |
| COc1cc2ncnc(Nc3ccc(F)c(Cl)c3)c2cc1NC(=O)N/N=C/c1cccn1CCN(C)C | MTT | – | 72 h | IC50 | 0.11 µM |
| COc1ccc(NC(=O)c2c(Nc3ccccc3)sc(C#N)c2NC(=O)CNc2ccc(C)cc2)cc1 | SRB | 100 µM | 48 h | viability | 62.3% |
| CCn1cc(-c2nc(C)no2)c(=O)c2cc(F)c(N3CCN(C)CC3)cc21 | ATP luminescence | – | 48 h | EC50 | > 40 µM |
| Cc1cc(=O)oc2ccc(-c3cc(-c4ccc(Br)cc4)nc(N)n3)c(O)c12 | MTT | 128 µg/mL | 72 h | inhibition | 20% |
| CCOC(=O)c1ccc(-n2c(-c3ccc(C)cc3)cc(-c3ccc(O)cc3)c(C#N)c2=O)cc1 | MTT | 50 µM | 24 h | viability | 25.6% |
| COc1ccc(NC(=O)c2c(Nc3ccccc3)sc(C(=O)NN=Cc3ccccc3)c2NC(C)=O)cc1 | SRB | 1 µM | 48 h | viability | 72% |
| Cc1ccc2nc(-c3ccco3)n(Cc3ccccc3)c2c1 | MTT | – | – | IC50 | 55.5 µM |
| COc1ccc(NC(=O)c2c(Nc3ccccc3)sc(C#N)c2NC(=O)CNc2ccccc2)cc1 | SRB | 10 nM | 48 h | viability | 90.3% |
| Clc1ccc(-c2nc3ccccc3n2Cc2ccccc2)cc1 | MTT | – | – | IC50 | 47.2 µM |
| COc1ccc(NC(=O)c2c(Nc3ccccc3)sc(C#N)c2NC(=O)CNc2ccc(O)cc2)cc1 | SRB | 10 µM | 48 h | viability | 61.6% |
| CCOC(=O)c1ccc(-n2c(N)c(C#N)c(CC#N)c(C#N)c2=O)cc1 | MTT | 25 µM | 24 h | viability | 50.9% |
| O=C(N/N=C/CN1CCCCC1)Nc1cc2c(Nc3ccc(F)c(Cl)c3)ncnc2cc1O[C@H]1CCOC1 | MTT | – | 72 h | IC50 | 0.42 µM |
| COc1cccc(NC(=O)CN2C(=O)/C(=C/c3ccccc3)SC2=S)c1 | MTT | 10 µM | – | inhibition | 11.8% |
| COc1ccc(NC(=O)c2c(Nc3ccccc3)sc(C(=O)NN=Cc3cc(OC)c(OC)c(OC)c3)c2NC(C)=O)cc1 | SRB | 10 µM | 48 h | viability | 42.9% |
| CC(C)(CO)Cn1nc(-c2ccc3nc(OCC(F)(F)F)ccc3c2)c2c(N)ncnc21 | – | – | – | GI50 | > 10 µM |
| O=C(CN1C(=O)/C(=C/c2ccccc2)SC1=S)Nc1ccccc1 | MTT | 10 µM | – | inhibition | 31.3% |
| Cc1cc(=O)oc2ccc(-c3cc(-c4ccccc4)nc(N)n3)c(O)c12 | MTT | 2 µg/mL | 72 h | inhibition | 0% |
| C=CCn1c(-c2ccc(Cl)cc2)nc2ccccc21 | MTT | – | – | IC50 | 58.9 µM |
| COc1ccc(NC(=O)c2c(Nc3ccccc3)sc(C(=O)NN=Cc3ccc(Cl)cc3)c2NC(C)=O)cc1 | SRB | 100 µM | 48 h | viability | 52.6% |
| CCOC(=O)c1ccc(NC(=O)C2=C3C(=Nc4ccccc43)NC2=O)cc1 | MTT | 3.125 µM | 24 h | viability | 100% |
